Data on one compound can be found in BindingDB's records for doi:10.1016/s0960-894x(03)00042-8 (Merck Frosst Centre For Therapeutic Research, 2003).

pKi: −log10 of the molar value.

This assay deals with Prostaglandin E2 receptor EP4 subtype (Homo sapiens, UniProt P35408). The assay can be described thus: Binding affinity towards EP4 receptor expressed in HEK293 ebna cells recombinantly expressing the corresponding human prostanoid cDNAs. Summed up:
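Competition binding used membrane preparations, not intact cells, from HEK293ebna cells expressing each recombinant human prostanoid receptor cDNA.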

Chain of Prostaglandin E2 receptor EP4 subtype (P35408 whole entry): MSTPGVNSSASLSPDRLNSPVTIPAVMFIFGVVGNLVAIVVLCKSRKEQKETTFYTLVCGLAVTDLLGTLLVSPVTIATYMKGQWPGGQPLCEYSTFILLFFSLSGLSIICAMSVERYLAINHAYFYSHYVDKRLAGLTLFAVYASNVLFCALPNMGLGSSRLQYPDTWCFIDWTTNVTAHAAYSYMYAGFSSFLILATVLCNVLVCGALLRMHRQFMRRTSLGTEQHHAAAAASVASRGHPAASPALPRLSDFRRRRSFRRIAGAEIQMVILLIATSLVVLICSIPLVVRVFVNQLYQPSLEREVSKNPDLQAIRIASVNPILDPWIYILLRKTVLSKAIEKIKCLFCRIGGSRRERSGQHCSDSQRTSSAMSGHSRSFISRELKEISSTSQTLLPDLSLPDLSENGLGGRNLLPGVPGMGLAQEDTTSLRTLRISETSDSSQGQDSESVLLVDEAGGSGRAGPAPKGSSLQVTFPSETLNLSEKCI

The term pKi denotes the negative decadic logarithm of the Ki, by convention in mol/L. For `O=C1CC[C@H](/C=C/[C@H](O)Cc2ccccc2)N1CCCCCCc1nnn[nH]1`, the pKi was 8.60.
